Cav3 T inh = Cav3.2 calcium influx blockers – cell-based, Fluo-4 calcium fluorescence, FDSS, MLSMR library, primary screen; Cav3.2-expressing cells; stronger effect = lower value; Voltage-dependent T-type calcium channel subunit alpha-1H (Homo sapiens), O95180; hit rate 4% among 100,000; B-score at 10 µM;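 active means single-dose well whose peak fluorescence ratio is a statistical outlier from its plate by either plate-standardised score or position-corrected B-score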
Target sequence (O95180 whole entry, looked up): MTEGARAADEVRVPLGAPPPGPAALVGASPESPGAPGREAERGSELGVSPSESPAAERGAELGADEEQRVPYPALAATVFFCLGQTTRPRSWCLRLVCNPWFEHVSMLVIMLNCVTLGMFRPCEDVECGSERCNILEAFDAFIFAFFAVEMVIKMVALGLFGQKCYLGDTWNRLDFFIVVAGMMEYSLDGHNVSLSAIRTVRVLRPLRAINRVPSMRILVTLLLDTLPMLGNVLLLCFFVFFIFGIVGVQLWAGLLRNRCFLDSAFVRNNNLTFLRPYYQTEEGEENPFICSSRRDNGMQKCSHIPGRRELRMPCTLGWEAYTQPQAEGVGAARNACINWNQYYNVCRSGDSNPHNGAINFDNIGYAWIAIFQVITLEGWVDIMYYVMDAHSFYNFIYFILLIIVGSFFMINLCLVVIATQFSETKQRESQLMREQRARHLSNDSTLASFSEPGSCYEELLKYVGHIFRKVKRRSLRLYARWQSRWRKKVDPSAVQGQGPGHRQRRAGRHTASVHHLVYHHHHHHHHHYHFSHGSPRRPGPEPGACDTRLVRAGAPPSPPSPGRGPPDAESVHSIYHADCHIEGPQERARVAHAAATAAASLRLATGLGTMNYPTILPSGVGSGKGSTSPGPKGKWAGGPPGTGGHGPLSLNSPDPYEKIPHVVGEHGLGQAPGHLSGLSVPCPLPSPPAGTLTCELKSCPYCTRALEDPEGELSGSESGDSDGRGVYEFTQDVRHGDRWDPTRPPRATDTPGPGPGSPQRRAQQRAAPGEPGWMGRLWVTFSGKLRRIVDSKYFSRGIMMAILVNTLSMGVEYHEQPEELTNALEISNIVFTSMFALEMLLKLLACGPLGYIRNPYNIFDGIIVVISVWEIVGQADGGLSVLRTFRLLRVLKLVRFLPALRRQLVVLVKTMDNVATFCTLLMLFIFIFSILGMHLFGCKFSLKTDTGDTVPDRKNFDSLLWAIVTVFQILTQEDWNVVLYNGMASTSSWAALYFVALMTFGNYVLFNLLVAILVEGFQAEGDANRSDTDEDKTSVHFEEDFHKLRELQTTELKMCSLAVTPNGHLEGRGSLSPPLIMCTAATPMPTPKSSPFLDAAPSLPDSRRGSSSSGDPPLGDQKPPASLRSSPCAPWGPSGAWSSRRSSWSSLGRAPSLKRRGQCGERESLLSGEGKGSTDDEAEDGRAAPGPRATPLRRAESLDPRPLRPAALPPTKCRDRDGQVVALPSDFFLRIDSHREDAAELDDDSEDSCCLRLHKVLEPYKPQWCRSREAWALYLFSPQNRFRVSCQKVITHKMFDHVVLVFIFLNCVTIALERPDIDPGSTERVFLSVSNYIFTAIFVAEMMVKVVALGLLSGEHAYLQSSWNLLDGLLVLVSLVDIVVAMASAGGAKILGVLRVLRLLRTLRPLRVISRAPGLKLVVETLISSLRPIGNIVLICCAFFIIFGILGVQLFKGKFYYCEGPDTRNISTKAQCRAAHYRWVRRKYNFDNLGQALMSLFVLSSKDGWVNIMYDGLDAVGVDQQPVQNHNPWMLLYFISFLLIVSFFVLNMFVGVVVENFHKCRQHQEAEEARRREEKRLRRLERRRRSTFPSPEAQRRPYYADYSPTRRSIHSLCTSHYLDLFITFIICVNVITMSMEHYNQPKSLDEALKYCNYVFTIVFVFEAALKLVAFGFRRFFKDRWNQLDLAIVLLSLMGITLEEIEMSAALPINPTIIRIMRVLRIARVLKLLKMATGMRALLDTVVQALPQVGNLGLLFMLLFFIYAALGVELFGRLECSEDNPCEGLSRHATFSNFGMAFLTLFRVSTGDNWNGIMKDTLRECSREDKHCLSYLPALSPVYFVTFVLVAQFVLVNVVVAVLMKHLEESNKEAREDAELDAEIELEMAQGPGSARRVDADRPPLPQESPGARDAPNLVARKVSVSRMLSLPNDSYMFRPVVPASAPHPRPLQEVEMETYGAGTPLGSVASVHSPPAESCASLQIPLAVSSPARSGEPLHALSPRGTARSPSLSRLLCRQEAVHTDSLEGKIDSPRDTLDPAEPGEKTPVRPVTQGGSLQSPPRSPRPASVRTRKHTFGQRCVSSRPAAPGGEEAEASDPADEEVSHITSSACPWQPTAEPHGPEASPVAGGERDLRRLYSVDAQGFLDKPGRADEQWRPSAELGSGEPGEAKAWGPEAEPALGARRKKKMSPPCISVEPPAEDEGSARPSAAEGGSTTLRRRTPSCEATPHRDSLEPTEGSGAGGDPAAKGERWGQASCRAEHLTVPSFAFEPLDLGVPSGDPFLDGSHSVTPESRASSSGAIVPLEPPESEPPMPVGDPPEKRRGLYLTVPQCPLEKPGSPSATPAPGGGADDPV
DAT uptake mod = changed hDAT dopamine uptake under cocaine IC80, either direction, primary screen, cocaine antagonist project, cell-based, LLC-PK1 hDAT, [14C]-dopamine uptake, MLSMR; B-score at 10 µM; AID 449768, 2010; Sodium-dependent dopamine transporter (Homo sapiens), Q01959; LLC-PK1 hDAT cells, [14C]-dopamine uptake with cocaine IC80; actives deviate in either direction; hit rate 1.3% among 110,000;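 active means Z score or B-score, a plate-position-corrected score, falls beyond the plate's 99.7% confidence bounds, in either direction; inactive means both scores lie inside the 99.7% bounds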;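 further: scored against the spread of the other compound wells on the same plate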
HIV Rev-RRE inh = HIV-1 Rev-RRE binding inhibitors, primary screen, biochemical, FRET, protein-RNA interaction; P05866; Rev peptide-RRE RNA binding; inhibition, % at 8 µM; hit rate 0.79% among 97,000; AID 704, 2007;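 active means inhibition above the screen-wide mean plus 3 SD, cut at about 35% in these data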;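 further: 0% = median DMSO wells and 100% = median Neomycin B control wells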
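Test system: Cy5-tagged RRE RNA duplex with fluorescein-tagged Rev peptide; Probe or stimulus: labelled Rev peptide; Schedule: 5 min preincubation and 15 min binding, 25 °C; Signal: FRET fluorescence readout; Evaluation: % inhibition from 671/540 nm acceptor-to-donor ratio, scaled between controls; Control set: DMSO and neomycin B.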
EphB4 antag = EphB4-ephrin-B2 interaction antagonists, primary screen, biochemical, TNYL-RAW peptide probe, fluorescence polarization; hit rate 0.15% among 97,000; EphB4 LBD / TNYL-RAW-Alexa532 peptide; Ephrin type-B receptor 4 (Homo sapiens), P54760; inhibition, % at 7 µM;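 active means inhibition above the screen-wide mean inhibition plus 3 SD, cut at about 15% in these data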;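 further: 0% = DMSO wells and 100% = excess unlabeled TNYL-RAW peptide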
Numbers without * were called inactive; ! = a repeat was not active. An excerpt weighted towards active compounds, which were near 5.4% of everything screened.

What do the screens show for `CN1CCN(CCCN2c3ccccc3Sc3ccc(Cl)cc32)CC1`?
Cav3 T inh: -5.1*!; DAT uptake mod: -0.03

What do the screens show for `CCOP(=O)(c1ccccc1)c1nc(-c2ccccc2Cl)oc1N1CCCCC1` (stereo unspecified)?
Cav3 T inh: -11*; DAT uptake mod: 0.83; HIV Rev-RRE inh: -3; EphB4 antag: -5

What do the screens show for `C=C(C)C(=O)Nc1cccc(C2=NOC3(C2)C[C@H](C(N)=O)N(C(=O)c2ccccc2C(=O)c2ccccc2)C3)c1` (stereo partly specified)?
Cav3 T inh: -0.082; DAT uptake mod: 1.1

What do the screens show for `COC(=O)CS(=O)(=O)c1ccc2c(c1)CC(=O)N2`?
Cav3 T inh: -0.0044; DAT uptake mod: -1.3; HIV Rev-RRE inh: 8; EphB4 antag: 1

How did CC(Sc1ccc(Cl)cc1)C(=O)Nc1ccc(S(=O)(=O)N2CCOCC2)cc1 (stereo unspecified) do in these assays?
Cav3 T inh: -5.1*; DAT uptake mod: 0.1; HIV Rev-RRE inh: 6; EphB4 antag: -3

Results for COc1c(N2CCN(C(=S)NCc3ccccc3)C(C)C2)c(F)cc2c(=O)c(C(=O)O)cn(C3CC3)c12 (stereo unspecified) ?
Cav3 T inh: 2.8*; DAT uptake mod: 3.3; HIV Rev-RRE inh: -8; EphB4 antag: -4

What do the screens show for `CC(=O)n1cc(C(C[N+](=O)[O-])SCCN)c2ccccc21` (stereo unspecified)?
Cav3 T inh: -3.8*; DAT uptake mod: -1.3; HIV Rev-RRE inh: 3; EphB4 antag: -5

What do the screens show for `CC(=O)[C@H]1[C@@H]2C(=O)N(c3cccc(Cl)c3)C(=O)[C@@H]2[C@H]2c3ccccc3C=CN21`?
Cav3 T inh: -1.9; DAT uptake mod: -0.27; HIV Rev-RRE inh: 60*; EphB4 antag: -1

What do the screens show for `CCOC(=O)N1CCC(NC(=O)c2ccc3c(Cl)c4c(nc3c2)CCCC4)CC1`?
Cav3 T inh: -3.1; DAT uptake mod: 0.53

How did CCOC(=O)c1ccc(NS(=O)(=O)c2c(N)[nH]c(=O)[nH]c2=O)cc1 do in these assays?
Cav3 T inh: 0.12; DAT uptake mod: 0.92

Results for COc1ccc(Cl)cc1NC(=O)CN(C1CCCCC1)S(C)(=O)=O ?
Cav3 T inh: -4.3*; DAT uptake mod: -0.091; HIV Rev-RRE inh: 18; EphB4 antag: 6

How did CC1CCCC(C)N1C(=O)CSc1nnc(COc2ccccc2)n1-c1ccccc1 (stereo unspecified) do in these assays?
Cav3 T inh: -3.5*; DAT uptake mod: -0.23; HIV Rev-RRE inh: 2; EphB4 antag: -3

How did COc1ccc(OC)c(NC(=O)C(CCS(C)(=O)=O)NC(C)=O)c1 (stereo unspecified) do in these assays?
Cav3 T inh: -0.053; DAT uptake mod: 4.3*

How did COc1ccc2nc(Nc3nc(CSc4nc5ccccc5s4)cc(=O)[nH]3)nc(C)c2c1 do in these assays?
Cav3 T inh: -1.4; DAT uptake mod: -0.99

What do the screens show for `CCOC(=O)c1sc(NC(=O)CSc2nc(-c3ccco3)cc(C(F)(F)F)n2)c(C(=O)OC)c1C`?
Cav3 T inh: -1.7; DAT uptake mod: 0.82; HIV Rev-RRE inh: 10; EphB4 antag: -12

How did COc1cc(-c2nnc3sc(C4CCCCC4)nn23)cc(OC)c1OC do in these assays?
Cav3 T inh: -0.65; DAT uptake mod: 1.3; HIV Rev-RRE inh: 1; EphB4 antag: -2

How did COc1ccc(C(=O)NC(=S)NC(C)(C)C)cc1Br do in these assays?
Cav3 T inh: -0.3; DAT uptake mod: 0.29; HIV Rev-RRE inh: -5; EphB4 antag: 0

How did O=C(c1nn(Cc2ccccc2)c(=O)c2ccccc12)N1CCN(C/C=C/c2ccccc2)CC1 do in these assays?
Cav3 T inh: -6.7*; DAT uptake mod: 4*; HIV Rev-RRE inh: -1; EphB4 antag: -5

Results for COc1cc(CNC(=O)c2ccc3c(c2)S(=O)(=O)c2ccccc2C3=O)cc(OC)c1 ?
Cav3 T inh: 1.2; DAT uptake mod: 0.22

What do the screens show for `CCOc1cc(C2C(C#N)=C(N)SC(N)=C2C#N)ccc1OCCN1CCOCC1`?
Cav3 T inh: 1.1; DAT uptake mod: 0.0024; HIV Rev-RRE inh: 75*; EphB4 antag: 9

Results for CCCCOC(=O)n1c(SCC(=O)N(CC)CC)nc2ccccc21 ?
Cav3 T inh: -3.1; DAT uptake mod: 3.9*; HIV Rev-RRE inh: 4; EphB4 antag: -5

Results for CC(C)NC(=O)COC(=O)c1ccc(Oc2ccccc2)cc1 ?
Cav3 T inh: -0.41; DAT uptake mod: 1.7; HIV Rev-RRE inh: 5; EphB4 antag: 6

What do the screens show for `CCC(=O)Nc1cccc(NC(=O)c2cccc([N+](=O)[O-])c2)c1`?
Cav3 T inh: -0.28; DAT uptake mod: -0.097; HIV Rev-RRE inh: 1; EphB4 antag: -1

Results for Cc1cc(C)cc(N(CC(=O)N2CCc3ccccc32)S(=O)(=O)c2c(C)noc2C)c1 ?
Cav3 T inh: -5.5*; DAT uptake mod: 0.052; HIV Rev-RRE inh: 13; EphB4 antag: 4

How did COc1ccc(-c2nc3n(n2)C(c2ccccc2Cl)C(C(N)=O)=C(C)N3)cc1 (stereo unspecified) do in these assays?
Cav3 T inh: 0.84; DAT uptake mod: 1.1; HIV Rev-RRE inh: 7; EphB4 antag: 6

How did O=C(c1cc(C2CC2)nc2ccc(Br)cc12)N1N=C(C(F)F)CC1(O)C(F)F (stereo unspecified) do in these assays?
Cav3 T inh: -7.5*; DAT uptake mod: 0.076; HIV Rev-RRE inh: 15; EphB4 antag: 8

How did Cc1cccc(Nc2nnc(-c3ccc(C(=O)N4C[C@H]5C[C@H](C4)c4cccc(=O)n4C5)cc3)c3ccccc23)c1 do in these assays?
Cav3 T inh: -0.93; DAT uptake mod: 1.8*; HIV Rev-RRE inh: -5; EphB4 antag: -6

How did CC(=O)Nc1ccc(-c2nc3c(C)cccc3[nH]2)cc1 do in these assays?
Cav3 T inh: 2.1; DAT uptake mod: -8.1*; HIV Rev-RRE inh: 7; EphB4 antag: 1

What do the screens show for `Cc1nc(OCC(=O)c2ccc(Cl)cc2)c(C#N)c2c1COC(C)(C)C2`?
Cav3 T inh: 0.83; DAT uptake mod: -0.53; HIV Rev-RRE inh: 3; EphB4 antag: 3

What do the screens show for `O=C(Nc1nc(-c2cccs2)cs1)c1cccc(S(=O)(=O)N2CCCCC2)c1`?
Cav3 T inh: -9.2*; DAT uptake mod: -1.2; HIV Rev-RRE inh: 2; EphB4 antag: 1

What do the screens show for `COc1ccc(N2CCN(c3cc(=O)n(Cc4ccc(F)cc4)c(=O)[nH]3)CC2)cc1`?
Cav3 T inh: -4.9*; DAT uptake mod: 1.5

What do the screens show for `CC(=O)Nc1ccc(S(=O)(=O)N2CCC(c3nc4ccc(C)cc4[nH]3)CC2)cc1`?
Cav3 T inh: 0.8; DAT uptake mod: 0.55

How did CC1(c2ccc(OC(F)F)cc2)NC(=O)N(CC(=O)Nc2ccc3c(c2)OCO3)C1=O (stereo unspecified) do in these assays?
Cav3 T inh: 1.6; DAT uptake mod: 1.6; HIV Rev-RRE inh: 0; EphB4 antag: -3

Screening results: PubChem BioAssay, several laboratories
